Test results: ChEMBL document CHEMBL2021780, “Antineoplastic agents. 548. Synthesis of iodo- and diiodocombstatin phosphate prodrugs” (J Nat Prod, 2012)
Converted amounts (≈) assume the structure as drawn. The source made the active and inactive calls. The rule behind the calls is not given here.

Experiments:
[1] = system: P388; test: Growth inhibition of mouse P388 cells after 48 hrs by Z1 Beckman/Coulter particle counter analysis; assay type: functional; conditions: P388, 48 h, read-out: ED50 (the source's name)
How it was run: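 Mouse P388 leukemia cells were incubated 24 h in 10% horse serum/Fisher medium, then exposed 48 h to serial compound dilutions. ED50 was calculated from cell counts on a Coulter Z1 particle counter.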

[2] = system: BXPC-3; test: Growth inhibition of human BxPC3 cells after 48 hrs by sulforhodamine B assay; assay type: functional; conditions: BXPC-3, 48 h
How it was run: (§1)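 NCI sulforhodamine B assay. Cells were seeded in 5% FBS/RPMI-1640 and incubated 24 h. Serial compound dilutions were then added for 48 h. Cells were fixed with trichloroacetic acid, stained with SRB and read by microplate reader. GI50 is the concentration giving 50% reduction in net protein increase, calculated from optical density data.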

[3] = system: MCF7; test: Growth inhibition of human MCF7 cells after 48 hrs by sulforhodamine B assay; assay type: functional; conditions: MCF7, 48 h; how it was run: as §1
[4] = system: SF-268; test: Growth inhibition of human SF268 cells after 48 hrs by sulforhodamine B assay; assay type: functional; conditions: SF-268, 48 h; how it was run: as §1
[5] = system: NCI-H460; test: Growth inhibition of human NCI-H460 cells after 48 hrs by sulforhodamine B assay; assay type: functional; conditions: NCI-H460, 48 h; how it was run: as §1
[6] = system: KM-20L2; test: Growth inhibition of human KM20L2 cells after 48 hrs by sulforhodamine B assay; assay type: functional; conditions: KM-20L2, 48 h; how it was run: as §1
[7] = system: DU-145; test: Growth inhibition of human DU145 cells after 48 hrs by sulforhodamine B assay; assay type: functional; conditions: DU-145, 48 h; how it was run: as §1
[8] = Growth inhibition of human KAT4 cells after 48 hrs by sulforhodamine B assay; assay type: functional; conditions: KAT-4, 48 h
[9] = system: SW-1736; test: Growth inhibition of human SW1736 cells after 48 hrs by sulforhodamine B assay; assay type: functional; conditions: SW-1736, 48 h
[10] = system: HUVEC; test: Antiangiogenic activity in HUVEC assessed as cell growth inhibition after 48 hrs by sulforhodamine B assay; assay type: functional, cell-based; conditions: Homo sapiens
How it was run: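 HUVECs were grown in EGM-2 medium and tested with the standard SRB growth assay following NCI Developmental Therapeutics Program Matrigel antiangiogenesis protocols. IC50 (concentration causing 50% inhibition) was calculated from plotted data.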

[11] = system: HUVEC; test: Antiangiogenic activity in HUVEC assessed as reduction of cord length at 0.01 ug/ml after 24 hrs by matrigel assay relative to control; assay type: functional; conditions: Homo sapiens
How it was run: (§2)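 Commercial HUVECs grown in EGM-2 were seeded at 2 × 10⁵ cells/mL onto Matrigel, which had been polymerized 15 min at rt and then 30 min at 37 °C, per NCI DTP protocol. Compound was added and cells were incubated 24 h, then imaged by inverted microscopy. Cord length and junction number were scored against untreated control on a scale from − (none) to +++ (same as control), with ++ = 50% of control.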

[12] = system: HUVEC; test: Antiangiogenic activity in HUVEC assessed as reduction of cord length at 0.001 ug/ml after 24 hrs by matrigel assay relative to control; assay type: functional; conditions: Homo sapiens; how it was run: as §2
[13] = system: HUVEC; test: Antiangiogenic activity in HUVEC assessed as reduction of cord length at 0.0001 ug/ml after 24 hrs by matrigel assay relative to control; assay type: functional, Homo sapiens; set-up: scale not given: the % may be the effect or the level left
How it was run: (§3)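 Matrigel was polymerised in wells (15 min rt, then 30 min 37 °C). HUVECs (2 × 10⁵ cells/mL) were added with compound and incubated 24 h, then imaged by inverted microscope. Cord length and junction number were scored semi-quantitatively versus untreated control (− none to +++ same as control).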

[14] = system: HUVEC; test: Antiangiogenic activity in HUVEC assessed as reduction of number of junctions at 0.01 ug/ml after 24 hrs by matrigel assay relative to control; assay type: functional; conditions: Homo sapiens; how it was run: as §2
[15] = system: HUVEC; test: Antiangiogenic activity in HUVEC assessed as reduction of number of junctions at 0.001 ug/ml after 24 hrs by matrigel assay relative to control; assay type: functional; conditions: Homo sapiens; how it was run: as §2
[16] = system: HUVEC; test: Antiangiogenic activity in HUVEC assessed as reduction of number of junctions at 0.0001 ug/ml after 24 hrs by matrigel assay relative to control; assay type: functional, Homo sapiens; set-up: scale not given: the % may be the effect or the level left; how it was run: as §3
[17] = system: HUVEC; test: Antiangiogenic activity in HUVEC assessed as cell growth at 0.01 ug/ml after 24 hrs by sulforhodamine B assay relative to control; assay type: functional, Homo sapiens; conditions: Homo sapiens, HUVEC, 24 h; read-out: Activity
[18] = system: HUVEC; test: Antiangiogenic activity in HUVEC assessed as cell growth at 0.001 ug/ml after 24 hrs by sulforhodamine B assay relative to control; assay type: functional, Homo sapiens; conditions: Homo sapiens, HUVEC, 24 h; read-out: Activity
[19] = system: HUVEC; test: Antiangiogenic activity in HUVEC assessed as cell growth at 0.0001 ug/ml after 24 hrs by sulforhodamine B assay relative to control; assay type: functional, Homo sapiens; conditions: Homo sapiens, HUVEC, 24 h; read-out: Activity
[20] = system: HUVEC; test: Antiangiogenic activity in HUVEC assessed as cell growth at 0.00001 ug/ml after 24 hrs by sulforhodamine B assay relative to control; assay type: functional; conditions: Homo sapiens, read-out: Activity
[21] = Inhibition of purified tubulin assembly after 20 mins
How it was run: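 Purified tubulin at 10 μM in 0.8 M monosodium glutamate (pH 6.6), 0.4 mM GTP and 4% (v/v) DMSO, with varying compound concentrations. Extent of assembly was measured after 20 min at 30 °C.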

[22] = Displacement of [3H]colchicine from tubulin at 1 uM after 10 mins
How it was run: (§4)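 [³H]colchicine binding: 1.0 μM tubulin with 5.0 μM [³H]colchicine and compound, incubated 10 min at 37 °C. The tubulin–colchicine complex was separated from unbound label by retention on DEAE-cellulose filters. Result is inhibition of radiolabel binding.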

[23] = Displacement of [3H]colchicine from tubulin at 10 uM after 10 mins; how it was run: as §4
[24] = system: Micrococcus luteus; test: Antibacterial activity against Micrococcus luteus Presque Isle 456 by broth microdilution method; assay type: functional
How it was run: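 Broth microdilution per NCCLS bacterial (M7-A5) and yeast standards. Compounds were reconstituted in sterile DMSO and diluted in the appropriate medium just before testing. MIC is the lowest concentration giving complete inhibition of visible growth (optically clear). Assays were repeated on separate days.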

[25] = system: Cryptococcus neoformans; test: Antifungal activity against Cryptococcus neoformans ATCC 90112 by broth microdilution method

COc1ccc(/C=C\c2cc(I)c(OC)c(OC)c2)cc1O [IODOCOMBSTATIN]
EC50 [1]: 2 ng/mL (≈ 4.85 nM)
GI50 [2]: 48 ng/mL (≈ 116 nM)
GI50 [3]: 0.22 ng/mL (≈ 0.534 nM)
GI50 [4]: 0.18 ng/mL (≈ 0.437 nM)
GI50 [5]: 0.29 ng/mL (≈ 0.704 nM)
GI50 [6]: 328 ng/mL (≈ 796 nM)
GI50 [7]: 0.18 ng/mL (≈ 0.437 nM)
GI50 [8]: 89 ng/mL (≈ 216 nM)
GI50 [9]: 2200 ng/mL (≈ 5340 nM)
IC50 [10]: 0.04 ng/mL (≈ 0.097 nM)
Activity [11]: Active
Activity [12]: Active
Activity [13]: 75%
Activity [14]: Active
Activity [15]: Active
Activity [16]: 75%
growth at 0.01 µg/mL [17]: 14%
growth at 0.001 µg/mL [18]: 14%
growth at 0.0001 µg/mL [19]: 18%
growth at 10 pg/mL [20]: 90%
IC50 [21]: 2.5 µM
inhibition [22]: 78%
inhibition [23]: 100%
MIC [24]: 2000 ng/mL (≈ 4850 nM)
MIC [25]: 64000 ng/mL (≈ 155000 nM)
